According to PubChem BioAssay AID504382 (The Scripps Research Institute Molecular Screening Center, 2011):
About 460 (18%) of roughly 2,500 compounds were called active. Not all results are given here. Values without a mark were called inactive.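 The calls were made as follows: active = mean activation above a cutoff of low control average plus 3 SD from the earlier screen (cut at about 12% in these data); inactive = the rest.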

Experiment: compound fluorescence interference without thin filaments, confirmation, artefact control for cardiac RTF calcium sensitizer project, biochemical (AID 504382)
Details: IANBD fluorescence interference counterscreen, buffer, EC20 Ca2+; at 7.2 µM; active compounds read high; scaled: EC20 calcium 0, EC100 calcium 100
Method in brief: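 Medium: MOPS buffer, 190 mM, with KCl, MgCl2, EGTA, NTA, DTT, pH 7.20; Dosing: one dose of 7.2 µM, 0.7% DMSO; Probe or stimulus: calcium at EC20 level, 0.472 mM final; Incubation: 15 min, 25 °C; Evaluation: compound fluorescence interference relative to control well signal range; Signal: fluorescence, 480/540 nm.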

In order of rising fluorescence artifact activation:
1. O=C1CCc2cc(S(=O)(=O)NC3CCCCC3)ccc2N1  -0.07%
2. Cc1cc(C)n2nc(SCC(=O)N(C)Cc3ccccc3)nc2n1  -0.05%
3. CCN(CC)c1ccc2cc(-c3nc(-c4cc5ccccc5oc4=O)cs3)c(=O)oc2c1  -0.03%
4. O=c1oc2c3c4c(cc2c(C(F)(F)F)c1CCN1CCOCC1)CCCN4CCC3  -0.03%
5. O=C1c2cccc3c(N4CCCCC4)ccc(c23)C(=O)N1c1ccccc1O  -0.03%
6. CN1CCS/C1=C/C=C1/SC(=S)N(Cc2ccccc2)C1=O  -0.03%
7. COc1cc(OC)c(OC)cc1/C=C1\Oc2cc(OCC(=O)N3Cc4ccccc4C[C@H]3C(=O)O)ccc2C1=O  -0.01%
8. Cc1ccc(C2NC(=O)c3c(sc4c3CCN(C)C4)N2)s1 (stereo not drawn)  0%
9. CCOC(=O)c1c(NC(=O)CSc2nc3cc(Cl)ccc3c(=O)n2Cc2ccco2)sc(C(=O)N(C)C)c1C  0%
10. Cc1cccc(N2C(=O)c3cccc4c(N)ccc(c34)C2=O)c1  0.02%
11. CSc1nnc(-c2ccc(S(=O)(=O)N3CCCC3)cc2)n1C  0.02%
12. O=c1oc2c(O)cccc2cc1-c1nc2ccccc2[nH]1  0.04%
13. COc1ccc(O)c(/C=N/c2nc3ccccc3n2C)c1  0.05%
14. COc1cc(/C=C2/SC(=S)N(CCC(=O)Nc3ccccc3)C2=O)cc(OC)c1OC  0.06%
15. CCN1/C(=C2\SC(=S)N(Cc3ccccc3)C2=O)Sc2ccccc21  0.08%
16. CC(=O)c1cc(NC(=O)c2ccccc2)c(=O)oc1/C=C/N(C)C  0.09%
17. C#CCSc1nc2[nH]ncc2c(=O)[nH]1  0.09%
18. Cn1ncc(N=Cc2c(O)ccc3ccccc23)c1C(=O)Nc1cccc(Cl)c1  0.09%
19. CCOC(=O)c1cc2c(=O)n3ccccc3nc2n(CCOC)c1=NC(=O)c1c(-c2c(F)cccc2Cl)noc1C  0.12%
20. CC1(C)CC2CC(C)(CN2CC(=O)C(C#N)c2ccccc2)C1 (stereo not drawn)  0.12%
21. CS(=O)(=O)N(CC(=O)NCCSCc1ccccc1)c1ccccc1  0.13%
22. CC(C)(C)C1(O)CC(C(F)(F)F)=NN1C(=O)CCCc1ccccc1 (stereo not drawn)  0.13%
23. C=CCn1cc(/C=C/c2cc[n+](C)cc2)c2ccccc21  0.14%
24. CCNc1cccc2c1C(=O)N(C)C2=O  0.15%
25. CCOc1ccc(NC(=O)/C(C#N)=C\c2ccc(N3CCCC3)c(C)c2)cc1  0.15%
26. COc1ccc(N=Nc2nc3ccc(Br)cc3n2C)cc1  0.16%
27. S=C(NCCCN1CCOCC1)Nc1ccc(-c2nc3ccccc3[nH]2)cc1  0.17%
28. CCN(C(=O)CN1CCCc2cc(C)ccc21)c1c(N)n(Cc2ccccc2)c(=O)[nH]c1=O  0.2%
29. CC(C)(CN1CCc2ccccc2C1)NS(=O)(=O)c1ccc(Cl)cc1  0.2%
30. CN1CCc2c(sc3c2C(=O)NC(c2cccs2)N3)C1 (stereo not drawn)  0.27%
31. CCn1c(Cc2ccccc2)nnc1SCC(=O)OC(C)C  0.3%
32. CN(C)Cc1c(O)ccc2c1O/C(=C\C=C\c1ccccc1)C2=O  0.37%
33. CCN1CCN(C2=CC3=CC(=C(C#N)C#N)CCC3CC2)CC1 (stereo not drawn)  0.47%
34. CCOC(=O)C1=C(COC(=O)c2ccc3ccccc3c2O)NC(=O)NC1C (stereo not drawn)  0.49%
35. CCN(CC)Cc1c(O)ccc2c1O/C(=C\C=C\c1ccccc1)C2=O  0.87%
36. COc1ccc(C(=O)N/N=C/c2sc3ccccc3c2O)cc1  1.31%
37. CCN(CC)c1ccc2cc(-c3nnc(-c4ccncc4)o3)c(=O)oc2c1  1.48%
38. CCN1CCN(Cc2c(O)ccc3c2O/C(=C\C=C\c2ccccc2OC)C3=O)CC1  1.64%
39. Cn1cccc1Cc1nnc(SCC(=O)Nc2ccc(F)cc2F)n1-c1ccc(F)cc1  1.86%
40. N#C/C(=C\c1coc2ccc(O)cc2c1=O)C(=O)Nc1nc2ccccc2s1  1.92%
41. CSc1nc2ccccc2n1CC(=O)Nc1c(C)cccc1C  2.26%
42. CCN1CCN(Cc2c(O)ccc3c2O/C(=C\c2ccccc2)C3=O)CC1  2.91%
43. CNc1ccccc1C(C)(C)c1cc(C)[nH]n1  3.66%
44. Cc1ccc(/C=C2\Oc3c(ccc(O)c3CN3CCN(CCO)CC3)C2=O)cc1  4.11%
45. CCCn1c(=O)c(C(=O)NNC(=O)c2ccccc2[N+](=O)[O-])c(O)c2ccccc21  5.02%
46. COC(=O)C1=C(C)NC(=O)/C1=C\N(C)C  5.29%
47. COc1ccccc1/C=C/C=C1\Oc2c(ccc(O)c2CN(C)C)C1=O  5.64%
48. Cc1cccc(/C=N/n2c(-c3ccncc3)n[nH]c2=S)c1  7.13%
49. COc1ccc(OC)c(/C=C2\N=C(c3ccccc3)OC2=O)c1  8.78%
50. COc1ccc(C(=O)Nc2cc(C(C)=O)c(/C=C/N(C)C)oc2=O)cc1  9.8%
51. O=C(N/N=C/c1sc2ccccc2c1O)c1ccccc1  9.97%
52. CCN1/C(=C/C=C2/SC(=Nc3cccc4ncccc34)N(C)C2=O)Sc2ccccc21  11.5%
53. CC(=O)Nc1ccc2cc3ccc(NC(C)=O)cc3nc2c1  11.6%

For `COC(=O)c1cc(NC(=O)c2ccccc2)c(=O)oc1/C=C/Nc1ccc(Oc2ccccc2)cc1`, the fluorescence artifact activation was 18.6% (active).
In the case of `CCN(CC)c1ccc2cc(-c3nnc(-c4ccccc4)o3)c(=O)oc2c1`, the fluorescence artifact activation is reported as 43.7% (active).
In the case of `CCN(C(=O)CSc1nnc(COc2ccccc2F)n1N)c1c(N)n(Cc2ccccc2)c(=O)[nH]c1=O`, the fluorescence artifact activation is reported as 382% (active).
With `CSCC(C)N1CCC(n2nccc2NC(=O)CCCc2ccccc2)CC1` (stereo not drawn) the fluorescence artifact activation was 26.2% (active).
With `Cc1ccsc1C1NC(=O)c2c(sc3c2CCN(C)C3)N1` (stereo not drawn) the fluorescence artifact activation was 28.8% (active).
In the case of `COc1ccc(N=Nc2nc3cc(Br)c(Br)cc3n2C)c(OC)c1`, the fluorescence artifact activation is reported as 765% (active).
In the case of `COc1ccc2cc(C(=O)N/N=C/c3sc4ccccc4c3O)ccc2c1`, the fluorescence artifact activation is reported as 93.2% (active).
With `O=C1c2cccc3c(O)ccc(c23)C(=O)N1Cc1ccccc1` the fluorescence artifact activation was 11.9% (active).
For `Fc1ccc(CN2CC[C@H]3C=CCc4cccc(c43)C2)cc1`, the fluorescence artifact activation was 52.5% (active).
In the case of `CCN1C(=O)/C(=C/N2CCc3ccccc32)SC1=S`, the fluorescence artifact activation is reported as 12.6% (active).
In the case of `O=c1oc2c(CN3CCCCC3)c(O)ccc2cc1-c1nc2ccccc2[nH]1`, the fluorescence artifact activation is reported as 60.5% (active).
In the case of `Cc1ccc(CNC(=O)CC(C)S(=O)(=O)c2ccc3c(c2)NC(=O)CS3)o1` (stereo not drawn), the fluorescence artifact activation is reported as 45.8% (active).
In the case of `COc1ccccc1/C=C/C=C1\Oc2c(ccc(O)c2CN2CCN(CCO)CC2)C1=O`, the fluorescence artifact activation is reported as 11.9% (active).
In the case of `O=C1/C(=C/C=C/c2ccccc2)Oc2c1ccc(O)c2CN1CCN(CCO)CC1`, the fluorescence artifact activation is reported as 46.6% (active).
For `CCN1CCN(Cc2c(O)ccc3c2O/C(=C\C=C\c2ccccc2)C3=O)CC1`, the fluorescence artifact activation was 20.6% (active).
